# PAFAH1B3 FP inh: PAFAH1B3 enzyme inhibitors, primary screen, biochemical, fluorescence polarization, human | Platelet-activating factor acetylhydrolase IB subunit alpha1 (Homo sapiens), Q15102 | recombinant PAFAH1B3, FP-rhodamine probe | inhibition, % at 3.39 µM | 340,000 tested, 0.28% active;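 active means inhibition above the screen-wide average of all tested compounds plus 3 SD, cut at about 25% in these data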
# Apaf1 inhib: inhibitors of human Apaf-1 apoptosome, primary screen, biochemical, DEVD-Rh110 fluorescence, uHTS | Apoptotic protease-activating factor 1 (Homo sapiens), O14727 | reconstituted apoptosome caspase-3 activity | inhibition, % at 20 µM | 330,000 tested, 0.71% active; active means inhibition of at least 40% at 20 µM
#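 Material: biochemical Apaf-1 apoptosome reconstitution. Medium: Hepes buffer, pH 7.5. Also added: cytochrome c activation, bis-DEVD rhodamine 110 substrate. Timing: 30 min compound preincubation, 50 min activation, room temperature. Measured by: rhodamine 110 fluorescence at Ex 480/Em 540 nm.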
# PAFAH1B2 FP inh: PAFAH1B2 enzyme inhibitors, primary screen, biochemical, fluorescence polarization, human; Platelet-activating factor acetylhydrolase IB subunit alpha2 (Homo sapiens), P68402; recombinant PAFAH1B2, FP-rhodamine activity probe; inhibition, % at 3.39 µM; 340,000 tested, 1.2% active; AID 492953, 2010;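 active means inhibition above the mean of all tested compounds plus 3 SD, cut at about 24% in these data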
# PAFAH2 inh: PAFAH2 enzyme inhibitors, primary screen, biochemical, fluorescence polarization, human; 340,000 tested, 0.99% active; recombinant PAFAH2, FP-rhodamine activity probe; inhibition, % at 3.39 µM; AID 492956, 2010; Platelet-activating factor acetylhydrolase 2, cytoplasmic (Homo sapiens), Q99487;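 active means inhibition above the mean over all tested compounds plus 3 SD, cut at about 30% in these data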;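 further: inhibitors block probe labeling of enzyme so polarization drops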
# PREPL inhibitor: PREPL enzyme inhibitors, primary screen, biochemical, fluorescence polarization; Prolyl endopeptidase-like (Homo sapiens), Q4J6C6; recombinant PREPL, fluorescence polarization activity-based probe; inhibition, % at 5.96 µM; 320,000 tested, 0.68% active; AID 2751, 2010; in the data active means inhibition above about 43%
# pPAFAH inh: pPAFAH enzyme inhibitors, primary screen, biochemical, fluorescence polarization, human; inhibition, % at 3.39 µM; recombinant pPAFAH, FP-rhodamine probe fluorescence polarization; Platelet-activating factor acetylhydrolase (Homo sapiens), Q13093; 330,000 tested, 1.5% active;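 active means inhibition above the mean inhibition across the screen plus 3 SD, cut at about 25% in these data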;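 further: inhibitors block binding of the rhodamine activity-based probe so polarization drops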
# Apaf-1 inh conf: Apaf-1 inhibitors, single-dose retest, confirmation, biochemical, fluorescence, DEVD-Rh110, 20 µM; reconstituted apoptosome, caspase-3 DEVD-Rh110 fluorescence; shares compounds with Apaf1 inhib; AID 504614, 2011; inhibition, % at 20 µM; 1,800 tested, 25% active;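 active means mean inhibition of at least 40% at 20 µM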
# Rh110 quench: Rh110 fluorescence interference by putative Apaf-1 inhibitors, confirmation, artefact control for Apaf-1 inhibitor project, biochemical, 20 µM. shares compounds with Apaf1 inhib. quenched caspase reaction. activation (fluorescence interference), % at 20 µM. 1,800 tested, under 10 active. AID 504615, 2011;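 active means signal rise of 40% or more at 20 µM, treated as a fluorescence artifact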
# Apaf1 inh interf: fluorescence interference of Apaf-1 inhibitor hits, dose response, artefact control for Apaf-1 inhibitor project; shares compounds with Apaf1 inhib; fluorescence interference counterscreen, Apaf-1 assay format; IC50, µM; 460 tested, under 10 active; call rule not given here
# A number is an active result; - = inactive; . = no result given. A selection: hits, their analogues and other compounds. The true share with any hit is near 3.5%.
SMILES,PAFAH1B3 FP inh,Apaf1 inhib,PAFAH1B2 FP inh,PAFAH2 inh,PREPL inhibitor,pPAFAH inh,Apaf-1 inh conf,Rh110 quench,others
C[C@@H]1CN([C@@H](C)CO)C(=O)c2cc(NS(=O)(=O)c3ccc(Cl)cc3)ccc2O[C@H]1CN(C)Cc1ccncc1,-,-,-,-,-,-,.,.,
Fc1cccc(CCN2CCNC[C@H]2Cc2cccc3ccccc23)c1,-,43.0,-,-,-,-,-,-,
Cc1cc(C)n(-c2ccc(C(=O)NCCCN3CCOCC3)cc2)n1,-,-,-,-,-,-,.,.,
CC1=NN(c2ccc(Br)cc2)C(=O)/C1=C/c1cccs1,-,96.0,-,-,-,-,-,-,
COCC(=O)N1CCC(Oc2ccc(C(=O)N3C[C@@H](C)O[C@@H](C)C3)cc2)CC1,-,-,-,-,-,-,.,.,
CCn1c(CSc2nc3ccccc3s2)nnc1SCC(=O)c1ccc(Cl)cc1,-,-,-,-,-,-,.,.,
COc1ccc(N(C)C(=O)Nc2ccc3nsnc3c2)cc1,-,.,-,-,.,.,.,.,
Cc1cccc(Cc2nnc(CCC(=O)NCc3cn4ccccc4n3)o2)c1,-,-,-,-,-,-,.,.,
C[C@@H]1CN([C@@H](C)CO)C(=O)c2cc(NC(=O)CCC(F)(F)F)ccc2O[C@H]1CN(C)S(=O)(=O)c1ccc(Cl)cc1,-,-,-,-,-,-,.,.,
CC(C)N(C(=O)Nc1ccc2nsnc2c1)C(C)C,.,97.5,.,.,-,-,95.6,-,Apaf1 inh interf=-
O=P(CCCCCCCCCP(=O)(c1ccccc1)c1ccccc1)(c1ccccc1)c1ccccc1,-,52.8,-,-,-,-,-,-,
O=C(NCCS(=O)(=O)N1CCN(Cc2ccccc2)CC1)c1ccc(F)cc1,-,-,-,-,-,-,.,.,
Cc1cc(N(C)C)nc(Nc2ccccc2)n1,-,-,-,-,-,-,.,.,
CCN1CCc2c(sc(NC(=O)c3ccc(C(=O)c4ccccc4)cc3)c2C(N)=O)C1,-,44,-,-,-,-,-,-,
Cc1ccc2[nH]c3c(c2c1)CN(C(=O)CN1CCN(c2cccc(C)c2C)CC1)CC3,-,43,-,-,-,-,-,-,
COc1ccc(NS(=O)(=O)c2cccc(C(=O)N3CCC3)c2)cc1,-,-,-,-,-,-,.,.,
O=C(C[C@H]1C[C@H](C(=O)N2CCOCC2)[C@@]2(CCC3CCCC3)c3[nH]c4ccc(Cl)cc4c3CCN2C1=O)NCCCn1ccnc1,-,58,-,-,.,-,-,-,
COc1ccc(-n2nc(C(=O)NCC(=O)NC3CCCC(C)C3C)c3ccccc3c2=O)c(OC)c1 (centres undefined),-,55,-,-,-,-,62,-,Apaf1 inh interf=-
COc1cccc(C(C[N+](=O)[O-])c2c(C)[nH]n(-c3ccccc3)c2=O)c1 (centres undefined),-,97,-,-,-,-,-,-,
O=c1[nH]c(=O)n(C2CCCCCC2)c(O)c1C=NCc1ccc(F)cc1,-,40,-,-,-,-,-,-,
O=C(O)c1ccc(N2C(=O)/C(=C/C=C/c3ccccc3)SC2=S)cc1,-,-,-,-,-,-,.,.,
CC1CCCCC1Nc1ncnc2sccc12 (centres undefined),-,-,-,-,-,-,.,.,
Clc1ccccc1OCc1nn2c(-c3ccncc3)nnc2s1,-,41,-,-,-,-,50,-,Apaf1 inh interf=-
Cc1c(C(=O)N(C)CCOc2ccccc2)oc2c(Cl)cccc12,-,45,-,-,-,-,-,-,
O=C(c1cccc(NS(=O)(=O)c2ccccc2)c1)N1CCCC1,-,-,-,-,-,-,.,.,
SMILES,PAFAH1B3 FP inh,Apaf1 inhib,PAFAH1B2 FP inh,PAFAH2 inh,PREPL inhibitor,pPAFAH inh,Apaf-1 inh conf,Rh110 quench,others
Cc1c(C(=O)Nc2ccc(S(=O)(=O)N(C)C3CCN(C)CC3)cc2)oc2ccccc12,-,53,-,-,-,-,-,-,
COc1ccc(-c2c[n+](CC(=O)c3ccccc3)c3n2CCCCC3)cc1,-,-,-,-,-,-,.,.,
Cc1sc2ncnc(SCc3ccc(C(=O)O)cc3)c2c1C,-,-,-,-,-,-,.,.,
Cc1ccc(S(=O)(=O)N(C)C)cc1NC(=O)c1ccccc1SCC(=O)N1CCCC1,-,41.5,-,-,-,-,-,-,
COCCN(C(=O)CSc1nc(N)cc(=O)[nH]1)c1c(N)n(Cc2ccccc2)c(=O)[nH]c1=O,-,45.3,-,-,-,-,-,-,
CCCCCc1cc(=O)oc2c(C(CCN(CC)CC)c3ccc(OC)cc3)c(OC)cc(OC)c12 (centres undefined),-,61,-,-,-,-,-,-,
Cc1cccc(NC(=O)CC2Nc3cccc4cccc(c34)NC2=O)c1 (centres undefined),-,70.6,-,-,-,-,-,-,
CC(C)[C@H](NC(=O)N1CCC(Cc2ccccc2)CC1)C(=O)O,-,41.6,-,-,-,-,-,-,
CCOc1ccc(C(=O)OCC(=O)N2CCOCC2)cc1OCC,-,-,-,-,-,-,.,.,
Cc1ccccc1C1CCCN(Cc2nc(C3CC3)no2)C1 (centres undefined),-,-,-,-,-,-,.,.,
CCN(CC)C(=O)[C@H]1C[C@H](CC(=O)NCCCN(C)C)C(=O)N2CCc3c([nH]c4cc(-c5ccco5)ccc34)[C@]12C,-,-,-,-,.,-,.,.,
O=[N+]([O-])c1cc(F)c2cccnc2c1O,-,64.2,-,-,-,-,-,-,
Cc1ccc(NC(=O)COC(=O)Cn2cnc3ccccc32)cc1S(=O)(=O)N(C)C,-,-,-,-,-,-,.,.,
COc1cc(/C=C/C(=O)O)cc(S(=O)(=O)Nc2ccc3nc(SC)sc3c2)c1OC,-,-,-,-,-,-,.,.,
Cc1[nH]n(-c2ccccc2)c(=O)c1C(C[N+](=O)[O-])c1ccc(Br)cc1 (centres undefined),-,87,35,-,-,-,96,-,Apaf1 inh interf=-
O=[N+]([O-])c1cc(Br)c(O)c(C=Nc2ccc(N3CCOCC3)cc2)c1,-,68,-,-,-,34,-,-,
Cc1cc(C(C)(C)CC(C)(C)C)ccc1OCCOCC[N+](C)(C)Cc1ccccc1,-,85.8,-,-,-,-,59.2,-,Apaf1 inh interf=-
Cc1c(NC(=O)COC(=O)c2ccc(S(=O)(=O)N3CCOCC3)cc2)c(=O)n(-c2ccccc2)n1C,-,-,-,-,-,-,.,.,
CCCCCC(=O)Nc1nc(C)c(-c2csc(Nc3ccc(Cl)cc3)n2)s1,-,-,-,-,-,-,.,.,
CCCNC(=O)C1CCN(S(=O)(=O)c2ccc3c(c2)OCCO3)CC1,-,-,-,-,-,-,.,.,
C=C(C)C1CC=C(C)/C(=N/NC(=O)CNc2ccc(C)cc2C)C1 (centres undefined),-,.,-,-,-,-,.,.,

# Source: PubChem (several laboratories)
